Data set [1] is described as follows: Partition coefficient at pH 7.4 by shake-flask method. It is filed as physicochemical. Particulars: octanol/water. In short, it runs like this: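 Octanol-water partition coefficient by shake-flask at pH 7.4, reported with SEM.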
For data set [2], the system named is V79. Nature of the data set: Antiproliferative activity against chinese hamster wild-type V79 NTR-ve cells after 18 hrs. It is filed as functional, cell-based. Particulars: Cricetulus griseus, V79, 18 h.
For data set [3], the system named is V79. Nature of the data set: Antiproliferative activity against chinese hamster V79 NTRpuro cells after 18 hrs. It is filed as functional, cell-based. Particulars: Cricetulus griseus, V79, 18 h.
Data set [4] has as its system V79. Put plainly: Selectivity ratio of IC50 for V79 NTR-ve cells to IC50 for V79 NTRpuro cells. Type of data set: functional, Cricetulus griseus.
The test system of data set [5] is EMT6. Put plainly: Antiproliferative activity against mouse wild type EMT6 NTR-ve cells after 18 hrs. Type of data set: functional, cell-based. Particulars: EMT6, 18 h.
The test system of data set [6] is EMT6. Nature of the data set: Antiproliferative activity against mouse EMT6 NTRpuro cells after 18 hrs. Particulars: EMT6, 18 h. It is filed as functional, cell-based.
Data set [7] concerns EMT6. Put plainly: Selectivity ratio of IC50 for EMT6 NTR-ve cells to IC50 forEMT6 NTRpuro cells. Type of data set: functional, Mus musculus.
For data set [8], the system named is WiDr. Nature of the data set: Antiproliferative activity against human wild type WiDr NTR-ve cells after 18 hrs. It is filed as functional, cell-based.
For data set [9], the system named is WiDr. Nature of the data set: Antiproliferative activity against human WiDr NTRneo cells after 18 hrs. Type of data set: functional, cell-based.
Data set [10] deals with WiDr. Nature of the data set: Selectivity ratio of IC50 for WiDr NTR-ve cells to IC50 for WiDr NTRneo cells. Type of data set: functional, Homo sapiens.
Data set [11] in a line: Antiproliferative activity against human wild type Skov3 NTR-ve cells after 18 hrs. It is filed as functional, cell-based.
Data set [12] concerns V79. Put plainly: Clonogenic survival of V79 NTRoua cells after 5 hrs by MCL assay. It is filed as functional, Cricetulus griseus.
Data set [13] in a line: Antiproliferative activity against human Skov3 NTRneo cells after 18 hrs. Particulars: SK-OV-3, 18 h. It is filed as functional, cell-based.
Data set [14] can be described thus: Selectivity ratio of IC50 for Skov3 NTR-ve cells to IC50 for Skov3 NTRneo cells. It is filed as functional, Homo sapiens.
For data set [15], the system named is V79. Put plainly: Clonogenic survival of 3% V79 NTRpuro cells in co-cultures with 97% V79 NTRoua after 5 hrs by MCL assay. Type of data set: functional, Cricetulus griseus. In short, it runs like this:
(§1)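 Multicellular layer cocultures of 3% V79-NTRpuro activators and 97% V79oua NTR-ve targets (ouabain-resistant), exposed to prodrug for 5 h. MCLs were then trypsin-dissociated and plated in ouabain or puromycin selective media for clonogenic survival. C10 (10% survival) interpolated for activators and targets; AC/TC ratio derived. Mean with SEM or range over independent experiments.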

The subject of data set [16] is V79. Put plainly: Clonogenic survival of 97% V79 NTRoua cells in co-cultures with 3% V79 NTRpuro cells after 5 hrs by MCL assay. It is filed as functional, Cricetulus griseus. The gist of the method:
as §1

Data set [17] in a line: Solubility in alpha MEM. Type of data set: physicochemical. The gist of the method: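 Solubility (mM) in α-MEM with 5% fetal calf serum at ambient temperature, measured by HPLC.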
The nature of data set [18]: Stability in alpha MEM at 37 degC after 24 hrs. Type of data set: physicochemical. Particulars: read-out: Stability. The gist of the method:
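Percent parent compound remaining, by HPLC, after holding in α-MEM with 5% fetal calf serum at 37 °C for 24 h.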

≈ marks a conversion by molar mass, not a printed value.

The logD is lipophilicity at a set pH, counting ionised and neutral species. Higher therefore signals a more lipophilic compound. What is called IC50 is the concentration at which inhibition is half-maximal. Usually solubility stands for how much of the substance goes into solution per volume. Higher therefore signals a readily soluble substance. As to `NC(=O)c1cc(N(CCOS(N)(=O)=O)CCOS(N)(=O)=O)c([N+](=O)[O-])cc1[N+](=O)[O-]`, the logD in [1] was -0.95. In addition, the IC50 came out at 650 µM in the data set with V79 [2]; 0.87 µM in the data set on V79 [3]; 770 µM with EMT6 [5]; 1.6 µM in the data set with EMT6 [6]; 437 µM in the data set with WiDr [8]; 1.9 µM with WiDr [9]. Further, the figures for the IC50 in data set [11] and in data set [13] were 868 µM and 3.9 µM, respectively. Besides, the “Ratio IC50” value with V79 [4] was 788; in the data set on EMT6 [7], 491; in the data set on WiDr [10], 227; in data set [14] it was 265. The Activity in the data set on V79 [12] is above 1800 µM; with V79 [15], 9.5 µM; in the data set on V79 [16], 800 µM. The compound further displayed a solubility in data set [17] of 1800 µM (≈ 850 µg/mL). In addition, in data set [18], the remaining at 24 h stood at 95%.
As for `CS(=O)(=O)c1cc([N+](=O)[O-])c(N(CCCl)CCCl)cc1C(=O)NCC(O)CO` (stereo not given), the IC50 was determined as 843 µM in the data set on V79 [2]; 427 µM with V79 [3]; 1200 µM in the data set with EMT6 [5]; 189 µM in the data set on EMT6 [6]; 1980 µM with WiDr [8]; 994 µM with WiDr [9]. Further, the IC50 in [11] is 2320 µM; in [13] it was 745 µM. Also, the “Ratio IC50” value with V79 [4] is reported as 2.3; in the data set on EMT6 [7], 6.4; in the data set with WiDr [10], 2; in data set [14], 3.3. In [17], this compound registered a solubility of 16000 µM (≈ 7330 µg/mL). For the same compound, in data set [18], the remaining at 24 h was determined as 106%.
Consider `O=C(NCCO)c1cc(N(CCI)CCI)c([N+](=O)[O-])cc1[N+](=O)[O-]`, for which the IC50 in the data set with WiDr [8] stood at 28 µM; in the data set on WiDr [9] it was 0.882 µM. Moreover, the “Ratio IC50” value in the data set on WiDr [10] is 31.7. Also, the Activity in the data set on V79 [12] stood at 122 µM; with V79 [15], 5.5 µM; in the data set on V79 [16], 10 µM. Also, the concentration in solution in [17] (solubility) came to 400 µM (≈ 231 µg/mL). Also, the remaining at 24 h in [18] came out at 23%.
The compound `CS(=O)(=O)OCCN(CCBr)c1cc(C(=O)NCCO)c([N+](=O)[O-])cc1[N+](=O)[O-]` registered a logD in [1] of 0.46. Besides, the IC50 came to 633 µM in the data set on V79 [2]; 1 µM in the data set with V79 [3]; 219 µM in the data set on EMT6 [5]; 0.2 µM in the data set on EMT6 [6]; 194 µM with WiDr [8]; 0.78 µM in the data set on WiDr [9]. The IC50 in data set [11] was 286 µM; in data set [13], 0.61 µM. Also, the “Ratio IC50” value in the data set with V79 [4] is reported as 620; in the data set with EMT6 [7], 1330; in the data set with WiDr [10] it was 250; in data set [14], 467. The amount in solution in data set [17] (solubility) came to 1700 µM (≈ 849 µg/mL). For the same compound, in data set [18], the remaining at 24 h turned out to be 70%.
In the case of `CS(=O)(=O)c1cc([N+](=O)[O-])c(C(N)=O)cc1N(CCCl)CCCl`, the IC50 with V79 [2] was found to be 767 µM; in the data set with V79 [3], 9.5 µM; with EMT6 [5], 388 µM; in the data set with EMT6 [6], 3.9 µM; with WiDr [8], 350 µM; in the data set on WiDr [9], 26 µM. Also, the IC50 in data set [11] was determined as 980 µM; in data set [13] it was 15 µM. In addition, the “Ratio IC50” value in the data set with V79 [4] was 73; with EMT6 [7], 101; in the data set with WiDr [10], 15; in data set [14] it was 65. For the same compound, the figures for the Activity in the data set with V79 [12], in the data set with V79 [15] and in the data set with V79 [16] were above 1000 µM, 160 µM and above 300 µM, respectively. In addition, the concentration in solution in [17] (solubility) came to 330 µM (≈ 127 µg/mL).
Consider `CS(=O)(=O)OCCN(CCOS(C)(=O)=O)c1cc(C(=O)NCC(O)CO)c([N+](=O)[O-])cc1[N+](=O)[O-]` (stereo not given), for which the half-inhibitory concentration (IC50) amounted to 237 µM in the data set on V79 [2]; 16 µM in the data set on V79 [3]; 251 µM in the data set with EMT6 [5]; 8 µM in the data set with EMT6 [6]; 347 µM with WiDr [8]; 23 µM in the data set with WiDr [9]. Further, the IC50 came to 379 µM in [11] and 10 µM in data set [13]. For the same compound, the “Ratio IC50” value in the data set with V79 [4] turned out to be 13; in the data set on EMT6 [7], 31; in the data set with WiDr [10], 17; in [14], 43. The solubility in [17] amounted to 9000 µM (≈ 4900 µg/mL). Moreover, the remaining at 24 h in data set [18] turned out to be 54%.
On to `O=C(NCCO)c1cc(N(CCBr)CCBr)c([N+](=O)[O-])cc1[N+](=O)[O-]`, for which the logD in data set [1] was 1.69. The IC50 in the data set on V79 [2] turned out to be 80 µM; in the data set on V79 [3], 0.43 µM; with EMT6 [5], 70 µM; with EMT6 [6], 0.08 µM; with WiDr [8] it was 61 µM; in the data set with WiDr [9], 0.34 µM. The IC50 stood at 81 µM in data set [11] and 0.3 µM in data set [13]. Besides, the “Ratio IC50” value in the data set on V79 [4] came to 203; in the data set on EMT6 [7], 871; in the data set on WiDr [10], 182; in [14] it was 270. Also, the values for the Activity with V79 [12], in the data set on V79 [15] and in the data set on V79 [16] were 150 µM, 5.2 µM and 17 µM, respectively. In addition, the concentration in solution in [17] (solubility) was 320 µM (≈ 155 µg/mL). For the same compound, the remaining at 24 h in data set [18] was 76%.
As for `CS(=O)(=O)OCCN(CCBr)c1cc(C(=O)NO)c([N+](=O)[O-])cc1[N+](=O)[O-]`, the IC50 in the data set on V79 [2] was determined as 97 µM; in the data set on V79 [3], 0.9 µM; in the data set with EMT6 [5], 63 µM; in the data set with EMT6 [6], 0.41 µM; in the data set on WiDr [8], 113 µM; in the data set on WiDr [9] it was 1.16 µM. The values for the IC50 in data set [11] and in data set [13] were 146 µM and 1.44 µM, respectively. Moreover, the “Ratio IC50” value in the data set on V79 [4] amounted to 112; with EMT6 [7], 156; with WiDr [10], 100; in data set [14] it was 115. For the same compound, in data set [17], the solubility is 1500 µM (≈ 707 µg/mL). Moreover, the remaining at 24 h in [18] was found to be 48%.
With `O=C(NCCn1ccnc1)c1cc(N(CCCl)CCCl)c([N+](=O)[O-])cc1[N+](=O)[O-]`, the IC50 amounted to 273 µM in the data set on V79 [2]; 46 µM with V79 [3]; 178 µM in the data set on EMT6 [5]; 2.6 µM in the data set on EMT6 [6]; 163 µM with WiDr [8]; 11 µM in the data set on WiDr [9]. The IC50 in data set [11] was found to be 438 µM; in [13], 4.1 µM. Moreover, the “Ratio IC50” value is 6.6 with V79 [4], 52 in the data set with EMT6 [7], 18 in the data set on WiDr [10] and 140 in data set [14]. Moreover, in [17], the concentration in solution (solubility) came to 500 µM (≈ 223 µg/mL). In data set [18], the remaining at 24 h was 94%.
For the compound `O=C(NCCCn1ccnc1)c1cc(N(CCCl)CCCl)c([N+](=O)[O-])cc1[N+](=O)[O-]`, the IC50 stood at 174 µM in the data set on V79 [2]; 32 µM in the data set on V79 [3]; 187 µM in the data set with EMT6 [5]; 45 µM with EMT6 [6]; 106 µM in the data set with WiDr [8]; 37 µM in the data set with WiDr [9]. Besides, the IC50 is 474 µM in data set [11] and 18 µM in data set [13]. The “Ratio IC50” value is 7.4 in the data set on V79 [4], 41 in the data set with EMT6 [7], 2.9 with WiDr [10] and 26 in [14]. Further, in data set [17], the solubility is 19000 µM (≈ 8730 µg/mL). Besides, the remaining at 24 h in data set [18] is 70%.

Values taken from ChEMBL document CHEMBL1142960, “Synthesis and structure-activity relationships for 2,4-dinitrobenzamide-5-mustards as prodrugs for the Escherichia coli nfsB nitroreductase in gene therapy” (J Med Chem, 2007).
